Data reported in ChEMBL document CHEMBL4715736, “Identification of anticancer agents based on the thieno[2,3-b]pyridine and 1H-pyrazole molecular scaffolds” (2016).

Tested on: MCF7
Test: Growth inhibition of human MCF7 cells assessed as cell growth at 100 uM incubated for 48 hrs by sulforhodamine B assay relative to control
Type: functional
Settings: read-out: Activity

How did the growth at 100 µM turn out when `COc1cccc(NC(=O)c2sc3nc4c(cc3c2N)CN(Cc2ccccc2)CC4)c1` was run?
The growth at 100 µM was 3%.

Tested on: SR
Test: Growth inhibition of human SR cells incubated for 48 hrs by sulforhodamine B assay
Type: functional
Settings: not given
Summary of the method: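 NCI DTP 60-line human tumour panel. Dose-response curves were run only for ligands active in the initial 10 µM screen. GI50 (concentration giving 50% of maximal inhibition of proliferation) and TGI (concentration giving total growth inhibition) were derived from these curves.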

`COc1cccc(NC(=O)c2sc3nc4c(cc3c2N)CN(Cc2ccccc2)CC4)c1` was tested. Which GI50 did it give?
Its GI50 is 0.453 µM.

And the LC50?
Its LC50 is > 100 µM.

And the TGI?
Its TGI is 47.7 µM.

Tested on: HCT-116
Test: Growth inhibition of human HCT-116 cells assessed as cell growth at 1 uM incubated for 48 hrs by sulforhodamine B assay relative to control
Type: functional
Settings: read-out: Activity

For `COc1cccc(NC(=O)c2sc3nc4c(cc3c2N)CN(Cc2ccccc2)CC4)c1`, which growth at 1 µM is on record?
Its growth at 1 µM is 59%.

Tested on: PC-3
Test: Growth inhibition of human PC-3 cells assessed as cell growth at 0.1 uM incubated for 48 hrs by sulforhodamine B assay relative to control
Type: functional
Settings: read-out: Activity

For `COc1cccc(NC(=O)c2sc3nc4c(cc3c2N)CN(Cc2ccccc2)CC4)c1`, which growth at 0.1 µM is on record?
Its growth at 0.1 µM is 88%.

Tested on: M14
Test: Growth inhibition of human M14 cells assessed as cell growth at 1 uM incubated for 48 hrs by sulforhodamine B assay relative to control
Type: functional
Settings: read-out: Activity

For `COc1cccc(NC(=O)c2sc3nc4c(cc3c2N)CN(Cc2ccccc2)CC4)c1`, which growth at 1 µM is on record?
Its growth at 1 µM is 57%.

Tested on: HOP-92
Test: Growth inhibition of human HOP-92 cells assessed as cell growth at 0.1 uM incubated for 48 hrs by sulforhodamine B assay relative to control
Type: functional
Settings: read-out: Activity

How did the growth at 0.1 µM turn out when `COc1cccc(NC(=O)c2sc3nc4c(cc3c2N)CN(Cc2ccccc2)CC4)c1` was run?
The growth at 0.1 µM was 80%.

Tested on: HCC 2998
Test: Growth inhibition of human HCC 2998 cells assessed as cell growth at 100 uM incubated for 48 hrs by sulforhodamine B assay relative to control
Type: functional
Settings: read-out: Activity
Summary of the method: (§1)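 NCI Developmental Therapeutics Program NCI60 panel. Compounds that were active in the 10 µM one-dose screen went on to dose–response testing. Growth at each concentration is expressed relative to untreated control (100%). GI50 (concentration giving 50% of maximal inhibition of proliferation) and TGI (concentration giving total growth inhibition) were derived from the curves.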

How did the growth at 100 µM turn out when `COc1cccc(NC(=O)c2sc3nc4c(cc3c2N)CN(Cc2ccccc2)CC4)c1` was run?
Its growth at 100 µM is 9%.

Tested on: OVCAR-4
Test: Growth inhibition of human OVCAR-4 cells assessed as cell growth at 100 uM incubated for 48 hrs by sulforhodamine B assay relative to control
Type: functional
Settings: read-out: Activity

With `COc1cccc(NC(=O)c2sc3nc4c(cc3c2N)CN(Cc2ccccc2)CC4)c1` as the compound, how does the growth at 100 µM read?
The growth at 100 µM was -32%.

Tested on: MDA-MB-231
Test: Growth inhibition of human MDA-MB-231 cells assessed as cell growth at 0.1 uM incubated for 48 hrs by sulforhodamine B assay relative to control
Type: functional
Settings: read-out: Activity

Which growth at 0.1 µM does the source give for `COc1cccc(NC(=O)c2sc3nc4c(cc3c2N)CN(Cc2ccccc2)CC4)c1` here?
Its growth at 0.1 µM is 98%.

Tested on: SK-OV-3
Test: Growth inhibition of human SK-OV-3 cells assessed as cell growth at 0.1 uM incubated for 48 hrs by sulforhodamine B assay relative to control
Type: functional
Settings: read-out: Activity

With `COc1cccc(NC(=O)c2sc3nc4c(cc3c2N)CN(Cc2ccccc2)CC4)c1` as the compound, how does the growth at 0.1 µM read?
Its growth at 0.1 µM is 100%.

Tested on: Hs-578T
Test: Growth inhibition of human Hs-578T cells assessed as cell growth at 1 uM incubated for 48 hrs by sulforhodamine B assay relative to control
Type: functional
Settings: read-out: Activity

`COc1cccc(NC(=O)c2sc3nc4c(cc3c2N)CN(Cc2ccccc2)CC4)c1` was tested. Which growth at 1 µM did it give?
The growth at 1 µM was 72%.

Tested on: T47D
Test: Growth inhibition of human T47D cells assessed as cell growth at 1 uM incubated for 48 hrs by sulforhodamine B assay relative to control
Type: functional
Settings: read-out: Activity

Which growth at 1 µM does the source give for `COc1cccc(NC(=O)c2sc3nc4c(cc3c2N)CN(Cc2ccccc2)CC4)c1` here?
The growth at 1 µM was 71%.

Tested on: LOX IMVI
Test: Growth inhibition of human LOX IMVI cells assessed as cell growth at 1 uM incubated for 48 hrs by sulforhodamine B assay relative to control
Type: functional
Settings: read-out: Activity

With `COc1cccc(NC(=O)c2sc3nc4c(cc3c2N)CN(Cc2ccccc2)CC4)c1` as the compound, how does the growth at 1 µM read?
The growth at 1 µM was 86%.

Tested on: MCF7
Test: Growth inhibition of human MCF7 cells incubated for 48 hrs by sulforhodamine B assay
Type: functional
Settings: not given
Summary of the method: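 NCI60 panel at the NCI Developmental Therapeutics Program. Only compounds active in the 10 µM screen went to dose-response testing. GI50, the concentration giving 50% of maximal inhibition of proliferation, and TGI, the concentration giving total growth inhibition, were derived from the dose-response curves.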

With `COc1cccc(NC(=O)c2sc3nc4c(cc3c2N)CN(Cc2ccccc2)CC4)c1` as the compound, how does the GI50 read?
Its GI50 is 0.62 µM.

What about the TGI of the same compound?
Its TGI is > 100 µM.

Same assay, conditions: read-out: LC50 (the source's name)

With `COc1cccc(NC(=O)c2sc3nc4c(cc3c2N)CN(Cc2ccccc2)CC4)c1` as the compound, how does the CC50 read?
The CC50 was > 100 µM.

Tested on: HCC 2998
Test: Growth inhibition of human HCC 2998 cells assessed as cell growth at 0.1 uM incubated for 48 hrs by sulforhodamine B assay relative to control
Type: functional
Settings: read-out: Activity
Summary of the method: as §1

Which growth at 0.1 µM does the source give for `COc1cccc(NC(=O)c2sc3nc4c(cc3c2N)CN(Cc2ccccc2)CC4)c1` here?
Its growth at 0.1 µM is 98%.

Tested on: SF-268
Test: Growth inhibition of human SF-268 cells assessed as cell growth at 1 uM incubated for 48 hrs by sulforhodamine B assay relative to control
Type: functional
Settings: read-out: Activity

Which growth at 1 µM does the source give for `COc1cccc(NC(=O)c2sc3nc4c(cc3c2N)CN(Cc2ccccc2)CC4)c1` here?
The growth at 1 µM was 91%.

Tested on: RXF 393
Test: Growth inhibition of human RXF 393 cells assessed as cell growth at 1 uM incubated for 48 hrs by sulforhodamine B assay relative to control
Type: functional
Settings: read-out: Activity

With `COc1cccc(NC(=O)c2sc3nc4c(cc3c2N)CN(Cc2ccccc2)CC4)c1` as the compound, how does the growth at 1 µM read?
The growth at 1 µM was 84%.

Tested on: CAKI-1
Test: Growth inhibition of human CAKI-1 cells incubated for 48 hrs by sulforhodamine B assay
Type: functional
Settings: not given
Summary of the method: as §1

With `COc1cccc(NC(=O)c2sc3nc4c(cc3c2N)CN(Cc2ccccc2)CC4)c1` as the compound, how does the GI50 read?
Its GI50 is 11.7 µM.

What about the TGI of the same compound?
Its TGI is > 100 µM.

Same assay, conditions: read-out: LC50 (the source's name)

For `COc1cccc(NC(=O)c2sc3nc4c(cc3c2N)CN(Cc2ccccc2)CC4)c1`, which CC50 is on record?
Its CC50 is > 100 µM.

Tested on: HT-29
Test: Growth inhibition of human HT-29 cells assessed as cell growth at 1 uM incubated for 48 hrs by sulforhodamine B assay relative to control
Type: functional
Settings: read-out: Activity

`COc1cccc(NC(=O)c2sc3nc4c(cc3c2N)CN(Cc2ccccc2)CC4)c1` was tested. Which growth at 1 µM did it give?
Its growth at 1 µM is 96%.
